Drawing on ChEMBL document CHEMBL1926556, “Synthesis and biological activities of 2-[(heteroaryl)methyl]imidazolines” (Bioorg Med Chem, 2012), this text covers Activity, Ki and IC50 for 1 molecule.

SMILES strings stand for the structures. Active and inactive are the calls of the source. The calls are words filed in the database; no cut-off is given here.

For test [1], the species on record is Rattus norvegicus. As to the kind of experiment: Displacement of [3H]BFI from imidazoline I2 in Sprague-Dawley rat brain membranes at 1 X 10^6 after 45 mins by scintillation counting. It counts as cell membranes. The settings on record: Membrane. Background: Displacement assays read how much labelled ligand stays bound in the presence of the test substance.

Test [2] has as its target T1, Adrenergic receptor alpha-2 (Rattus norvegicus, UniProt P22086+P19328+P22909).
T1 sequence (P22086 whole entry): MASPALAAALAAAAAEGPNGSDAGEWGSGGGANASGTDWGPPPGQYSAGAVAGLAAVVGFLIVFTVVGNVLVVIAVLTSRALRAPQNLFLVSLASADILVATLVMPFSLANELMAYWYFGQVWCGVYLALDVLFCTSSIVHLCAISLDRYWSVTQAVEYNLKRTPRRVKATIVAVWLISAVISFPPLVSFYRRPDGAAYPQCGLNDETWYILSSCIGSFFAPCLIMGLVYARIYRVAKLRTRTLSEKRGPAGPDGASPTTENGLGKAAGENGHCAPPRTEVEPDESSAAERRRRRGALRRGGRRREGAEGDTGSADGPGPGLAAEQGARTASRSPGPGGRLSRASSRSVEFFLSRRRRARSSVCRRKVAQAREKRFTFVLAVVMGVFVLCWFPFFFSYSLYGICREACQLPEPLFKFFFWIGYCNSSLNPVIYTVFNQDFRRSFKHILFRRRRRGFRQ
T1 sequence (P19328 whole entry): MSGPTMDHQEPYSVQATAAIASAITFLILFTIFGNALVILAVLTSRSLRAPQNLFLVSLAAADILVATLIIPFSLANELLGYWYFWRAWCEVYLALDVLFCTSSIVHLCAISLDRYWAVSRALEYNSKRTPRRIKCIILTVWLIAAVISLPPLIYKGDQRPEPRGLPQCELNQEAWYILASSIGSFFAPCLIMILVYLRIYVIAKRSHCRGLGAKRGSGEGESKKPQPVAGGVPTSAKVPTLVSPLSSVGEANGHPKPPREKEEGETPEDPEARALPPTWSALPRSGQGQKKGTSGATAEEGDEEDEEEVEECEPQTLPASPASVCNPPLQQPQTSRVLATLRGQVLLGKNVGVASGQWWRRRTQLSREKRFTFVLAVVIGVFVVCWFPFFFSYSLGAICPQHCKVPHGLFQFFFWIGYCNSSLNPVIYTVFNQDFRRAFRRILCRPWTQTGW
T1 sequence (P22909 whole entry): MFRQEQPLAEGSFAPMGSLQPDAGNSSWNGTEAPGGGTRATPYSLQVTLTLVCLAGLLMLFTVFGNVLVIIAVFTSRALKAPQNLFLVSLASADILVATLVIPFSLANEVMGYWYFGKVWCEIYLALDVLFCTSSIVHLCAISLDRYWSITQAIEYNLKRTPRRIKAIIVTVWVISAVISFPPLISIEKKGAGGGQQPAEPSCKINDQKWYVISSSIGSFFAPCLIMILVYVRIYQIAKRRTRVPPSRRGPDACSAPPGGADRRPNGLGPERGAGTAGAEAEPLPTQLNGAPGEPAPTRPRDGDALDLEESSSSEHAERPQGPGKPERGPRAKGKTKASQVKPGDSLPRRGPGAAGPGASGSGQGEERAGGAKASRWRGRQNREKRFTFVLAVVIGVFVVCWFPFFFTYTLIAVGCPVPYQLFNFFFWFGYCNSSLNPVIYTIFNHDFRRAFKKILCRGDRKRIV
The test can be described thus: Displacement of […] from adrenoceptor alpha2 in Sprague-Dawley rat brain membranes after 45 mins by scintillation counting. It counts as cell membranes, Membrane. Put shortly:
(§1)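 Crude P2 membranes from male Sprague–Dawley rat brain (250–280 g), 0.2–0.3 mg protein. Radioligand 1 nM: [3H]2BFI for I2, [3H]prazosin for α1, [3H]RX821002 for α2. Non-specific binding defined by 10 µM BU224 (I2), 10 µM phenylephrine (α1) or 10 µM rauwolscine (α2). 11 concentrations from 0.01 nM to 100 µM, triplicate, 45 min at RT. Filtration and scintillation counting; Ki by Cheng–Prusoff.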

The target in test [3] is T2, Adrenergic receptor alpha-1 (Rattus norvegicus, UniProt P15823+P23944+P43140).
T2 sequence (P15823 whole entry): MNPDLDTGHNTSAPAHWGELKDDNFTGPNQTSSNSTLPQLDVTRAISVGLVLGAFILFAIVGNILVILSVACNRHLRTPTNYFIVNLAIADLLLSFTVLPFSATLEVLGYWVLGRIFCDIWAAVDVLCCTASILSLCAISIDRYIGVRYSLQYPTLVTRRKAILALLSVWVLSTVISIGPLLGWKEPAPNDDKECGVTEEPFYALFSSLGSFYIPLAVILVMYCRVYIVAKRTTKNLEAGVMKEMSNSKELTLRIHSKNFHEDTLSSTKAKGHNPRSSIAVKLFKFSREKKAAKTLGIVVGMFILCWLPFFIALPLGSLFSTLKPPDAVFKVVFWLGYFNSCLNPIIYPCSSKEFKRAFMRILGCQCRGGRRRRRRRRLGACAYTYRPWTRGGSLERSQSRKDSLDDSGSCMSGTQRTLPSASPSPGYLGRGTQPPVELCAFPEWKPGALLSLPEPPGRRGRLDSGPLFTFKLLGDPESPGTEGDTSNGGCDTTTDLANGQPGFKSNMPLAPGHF
T2 sequence (P23944 whole entry): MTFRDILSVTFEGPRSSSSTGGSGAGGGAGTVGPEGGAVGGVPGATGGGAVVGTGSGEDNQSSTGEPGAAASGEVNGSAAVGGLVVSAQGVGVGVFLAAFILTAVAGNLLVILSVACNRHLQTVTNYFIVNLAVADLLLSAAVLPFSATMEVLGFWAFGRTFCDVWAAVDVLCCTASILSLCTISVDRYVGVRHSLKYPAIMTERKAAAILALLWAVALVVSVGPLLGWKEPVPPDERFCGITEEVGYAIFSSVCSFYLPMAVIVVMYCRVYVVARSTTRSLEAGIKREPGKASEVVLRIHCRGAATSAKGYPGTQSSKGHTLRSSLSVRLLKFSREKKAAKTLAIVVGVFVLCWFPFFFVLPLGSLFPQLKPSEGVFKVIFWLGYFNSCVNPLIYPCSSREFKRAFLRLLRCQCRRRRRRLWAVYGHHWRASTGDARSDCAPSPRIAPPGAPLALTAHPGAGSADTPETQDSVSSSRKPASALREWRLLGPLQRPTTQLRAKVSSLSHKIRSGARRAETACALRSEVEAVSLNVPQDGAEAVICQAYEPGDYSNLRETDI
T2 sequence (P43140 whole entry): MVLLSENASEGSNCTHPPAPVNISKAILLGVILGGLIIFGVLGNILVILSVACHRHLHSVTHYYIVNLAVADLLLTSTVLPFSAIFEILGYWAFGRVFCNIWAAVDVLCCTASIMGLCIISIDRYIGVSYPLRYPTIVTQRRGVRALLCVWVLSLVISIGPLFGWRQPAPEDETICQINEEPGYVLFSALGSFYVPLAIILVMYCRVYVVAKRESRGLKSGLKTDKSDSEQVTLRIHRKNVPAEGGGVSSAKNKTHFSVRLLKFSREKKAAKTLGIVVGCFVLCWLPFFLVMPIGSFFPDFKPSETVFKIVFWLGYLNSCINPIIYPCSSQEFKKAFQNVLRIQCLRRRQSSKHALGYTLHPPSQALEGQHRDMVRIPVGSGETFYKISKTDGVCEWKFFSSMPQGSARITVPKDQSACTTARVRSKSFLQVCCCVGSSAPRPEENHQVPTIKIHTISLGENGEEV
The test can be described thus: Displacement of [3H]prazosin from adrenoceptor alpha1 in Sprague-Dawley rat brain after 45 mins by scintillation counting. Put shortly:
as §1

Test [4] deals with Nischarin (Rattus norvegicus, UniProt Q4G017). The test can be described thus: Displacement of [3H]clonidine from imidazoline I1 receptor in Sprague-Dawley rat kidney membranes after 45 mins by scintillation counting. It counts as cell membranes, Membrane. Put shortly:
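Crude P2 membranes from male Sprague–Dawley rat kidney, 0.2–0.5 mg protein. […] Specific binding defined by 10 µM rilmenidine. 11 concentrations from 0.01 to 100 µM, 50 mM Tris-HCl pH 7.4, 45 min at RT. Filtration and scintillation counting; IC50.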

Nischarin, sequence (Q4G017 whole entry): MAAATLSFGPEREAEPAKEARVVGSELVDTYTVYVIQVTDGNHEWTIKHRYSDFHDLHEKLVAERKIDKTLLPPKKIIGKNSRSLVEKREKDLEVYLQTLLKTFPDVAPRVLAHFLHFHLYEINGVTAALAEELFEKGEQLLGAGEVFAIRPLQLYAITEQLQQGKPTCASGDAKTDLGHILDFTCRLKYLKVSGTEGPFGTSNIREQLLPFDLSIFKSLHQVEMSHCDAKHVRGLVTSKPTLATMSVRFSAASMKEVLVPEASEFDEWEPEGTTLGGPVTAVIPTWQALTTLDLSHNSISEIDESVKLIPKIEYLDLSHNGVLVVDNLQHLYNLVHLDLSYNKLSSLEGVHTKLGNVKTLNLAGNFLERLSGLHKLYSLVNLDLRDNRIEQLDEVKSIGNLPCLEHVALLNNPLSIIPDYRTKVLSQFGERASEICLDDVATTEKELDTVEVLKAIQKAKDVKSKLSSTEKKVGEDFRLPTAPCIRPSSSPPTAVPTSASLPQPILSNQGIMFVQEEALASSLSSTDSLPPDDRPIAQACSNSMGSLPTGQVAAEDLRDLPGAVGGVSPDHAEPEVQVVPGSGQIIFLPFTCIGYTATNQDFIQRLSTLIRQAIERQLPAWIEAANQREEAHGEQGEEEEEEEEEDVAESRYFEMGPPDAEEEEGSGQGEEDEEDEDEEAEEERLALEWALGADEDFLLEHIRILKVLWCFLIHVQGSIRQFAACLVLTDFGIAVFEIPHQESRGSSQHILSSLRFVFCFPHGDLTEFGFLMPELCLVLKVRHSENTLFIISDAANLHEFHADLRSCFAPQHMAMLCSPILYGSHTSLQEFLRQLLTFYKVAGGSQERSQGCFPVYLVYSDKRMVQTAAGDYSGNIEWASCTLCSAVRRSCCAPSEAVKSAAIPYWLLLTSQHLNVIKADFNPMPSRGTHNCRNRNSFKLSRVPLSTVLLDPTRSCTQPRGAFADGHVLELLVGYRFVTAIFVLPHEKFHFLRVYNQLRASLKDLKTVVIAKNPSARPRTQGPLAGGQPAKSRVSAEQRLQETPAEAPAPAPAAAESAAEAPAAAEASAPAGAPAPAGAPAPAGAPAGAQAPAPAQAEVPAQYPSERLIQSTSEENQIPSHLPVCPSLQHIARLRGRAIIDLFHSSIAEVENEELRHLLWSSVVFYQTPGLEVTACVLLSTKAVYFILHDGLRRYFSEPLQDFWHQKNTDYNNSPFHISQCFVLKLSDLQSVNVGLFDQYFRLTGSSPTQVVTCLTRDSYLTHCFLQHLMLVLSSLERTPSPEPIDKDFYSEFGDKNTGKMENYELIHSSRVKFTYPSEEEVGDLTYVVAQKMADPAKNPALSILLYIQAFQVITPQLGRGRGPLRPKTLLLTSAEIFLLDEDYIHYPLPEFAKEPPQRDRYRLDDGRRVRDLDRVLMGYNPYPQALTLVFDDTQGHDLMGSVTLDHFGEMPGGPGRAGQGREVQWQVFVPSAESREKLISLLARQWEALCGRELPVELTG

As for `Cc1nc2ccccc2n1CC1=NCCN1.Cl.Cl`, the outcome in test [1] was inactive. The Ki in test [2] was found to be 1.02 µM; in test [3], 1.29 µM. Besides, the 50% inhibitory concentration (IC50) in test [4] was 9.39 µM.

A word on the Ki: it is the equilibrium dissociation constant of an inhibitor or competing ligand from its target. High values mean weaker binding, low ones tighter binding. By IC50 is commonly meant the concentration that inhibits the measured activity by half. A high value points to lower potency.
